Compound activity: PubChem, several laboratories
STEP block = STEP phosphatase inhibitors, primary screen, biochemical, fluorescence intensity, uHTS; Tyrosine-protein phosphatase non-receptor type 5 (Homo sapiens), P54829; recombinant STEP, OMFP fluorogenic substrate; inhibition, % at 20 µM; 360,000 tested, 0.25% active; AID 588621, 2011;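 active = inhibition at 20 µM, scaled per plate between control wells, above about 37%, limit read from the data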;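 note: 0% = DMSO with enzyme and substrate and 100% = substrate only without enzyme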
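Assay system: isolated STEP enzyme. Buffer or medium: pH 6.0 Bis-Tris with DTT and Tween 20. Also added: fluorogenic phosphatase substrate OMFP at 25 µM final. Dosing: 20 µM, 1% DMSO. Timing: 20 min reaction, room temperature, in the dark. Measured by: fluorescence intensity, excitation 480 nm, emission 540 nm. Evaluation: normalized % inhibition.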
DNMT1 block = human DNMT1 methyltransferase inhibitors, primary screen, biochemical, molecular beacon, fluorescence, HinP1I cleavage, uHTS; DNA (cytosine-5)-methyltransferase 1 (Homo sapiens), P26358; inhibition (reported as % activation of signal), % at 10 µM; 360,000 tested, 0.83% active; AID 588458, 2011; in the data active = inhibition above about 50%
Target sequence (P26358 504-1616 limits assumed): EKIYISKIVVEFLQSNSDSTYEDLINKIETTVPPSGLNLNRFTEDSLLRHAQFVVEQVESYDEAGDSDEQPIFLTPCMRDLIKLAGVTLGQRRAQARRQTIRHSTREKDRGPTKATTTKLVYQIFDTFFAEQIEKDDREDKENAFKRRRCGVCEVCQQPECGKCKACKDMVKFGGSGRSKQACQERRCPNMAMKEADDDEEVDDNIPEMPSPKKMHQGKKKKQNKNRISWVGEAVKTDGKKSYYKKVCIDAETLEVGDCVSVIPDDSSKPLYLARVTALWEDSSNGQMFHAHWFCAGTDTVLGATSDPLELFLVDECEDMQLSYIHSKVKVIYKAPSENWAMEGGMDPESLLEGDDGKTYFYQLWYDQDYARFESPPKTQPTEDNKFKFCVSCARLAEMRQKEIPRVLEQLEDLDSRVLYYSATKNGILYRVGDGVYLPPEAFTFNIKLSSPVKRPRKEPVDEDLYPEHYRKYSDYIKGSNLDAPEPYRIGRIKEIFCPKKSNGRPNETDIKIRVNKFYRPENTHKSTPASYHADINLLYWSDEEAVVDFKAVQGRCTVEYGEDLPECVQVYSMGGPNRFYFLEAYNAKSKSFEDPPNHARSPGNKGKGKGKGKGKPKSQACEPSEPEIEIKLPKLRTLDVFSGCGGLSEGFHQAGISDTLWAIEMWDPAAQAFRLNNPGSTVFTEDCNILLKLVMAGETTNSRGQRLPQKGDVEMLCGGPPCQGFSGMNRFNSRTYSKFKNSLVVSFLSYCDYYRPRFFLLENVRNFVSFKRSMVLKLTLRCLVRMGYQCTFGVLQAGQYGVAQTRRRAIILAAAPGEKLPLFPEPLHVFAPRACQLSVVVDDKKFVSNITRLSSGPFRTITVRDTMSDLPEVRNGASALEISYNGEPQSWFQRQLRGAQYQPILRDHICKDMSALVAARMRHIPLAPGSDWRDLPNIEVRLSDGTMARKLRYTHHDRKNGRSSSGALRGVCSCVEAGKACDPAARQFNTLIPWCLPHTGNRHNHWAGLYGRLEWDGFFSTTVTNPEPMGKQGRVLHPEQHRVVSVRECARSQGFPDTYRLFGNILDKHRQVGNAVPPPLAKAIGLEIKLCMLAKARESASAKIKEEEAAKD
Scp-1 inhibitor = Scp-1 phosphatase inhibitors, primary screen, biochemical, colorimetric, uHTS; Carboxy-terminal domain RNA polymerase II polypeptide A small phosphatase 1 (Homo …; Recombinant Scp1, phosphopeptide, malachite green phosphate absorbance; inhibition, % at 20 µM; 340,000 tested, 0.88% active;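 active = inhibition above about 50% at 20 µM, limit read from the data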;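 note: plate controls were DMSO wells with enzyme for no effect and wells lacking enzyme for full effect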
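Test system: SCP-1 phosphatase catalytic domain, residues 76-261; measured by: colorimetric phosphate reagent with accelerator and stabiliser, absorbance at 630 nm; timing: enzyme reaction 45 min at room temperature, colour 5 min, stabilisation 30 min; also added: Phosphorylated 17-residue peptide substrate; compound dosing: one concentration, 20 µM, with 1.0% DMSO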
GRK2 aptamer HTS = compounds blocking aptamer binding on GRK2 – biochemical, human GRK2, bead flow cytometry, HTS, primary screen; FAM-aptamer displacement from GRK2; inhibition of aptamer binding, % at 10 µM; Beta-adrenergic receptor kinase 1 (Homo sapiens), P25098; 330,000 tested, 0.59% active;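 active = inhibition of aptamer binding above 40%, roughly 3 SD of noise, on plates passing a quality check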;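 note: median bead fluorescence of bound FAM aptamer so fluorescent compounds give negative values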
LMPTP inh = LMPTP phosphatase inhibitors, primary screen, biochemical, fluorescence intensity, uHTS. AID 651560, 2012. Low molecular weight phosphotyrosine protein phosphatase (Homo sapiens), P24666. inhibition, % at 20 µM. 360,000 tested, 0.22% active. recombinant LMPTP-A, OMFP fluorogenic substrate;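 active = compounds that cut the enzyme signal by at least half of the control window in the single-dose screen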;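 note: plate controls were DMSO wells with enzyme plus substrate for no effect and substrate without enzyme for full effect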
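Assay system: LMPTP-A phosphatase enzyme | Input: 0.625 nM enzyme | Also added: Fluorogenic phosphatase substrate OMFP at 400 µM final | Compound dosing: One test concentration per compound, 20 µM, with 3% DMSO overall | Schedule: 50 min enzyme reaction at room temperature, protected from light | Signal: Fluorescence intensity | Benchmarks: no-enzyme and uninhibited controls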
SUMO1 PPI mod = modulators of SUMO1 protein-protein interactions, primary screen, biochemical, uHTS; Small ubiquitin-related modifier 1 (Homo sapiens), P63165; SUMO1 binding to a labelled peptide, TR-FRET, 1 h; inhibition, % at 20 µM; 360,000 tested, 0.33% active; in the data active = inhibition above about 37%
GRK2 inh confirm = GRK2 aptamer-displacing inhibitors, retest, confirmation, biochemical, cherry pick 1, bead flow cytometry; shares compounds with GRK2 aptamer HTS; bead-bound GRK2, FAM-aptamer displacement; aptamer displacement, % at 10 µM; 2,000 tested, 4% active; AID 504451, 2011;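 active = aptamer displacement above 40%, near three times the noise of non-fluorescent compounds, on plates passing quality checks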;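 note: negative values mostly reflect intrinsic compound fluorescence rather than true enhancement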
Aptamer quench SP = aptamer fluorescence quenching in GRK2 counter-screen; shares compounds with GRK2 aptamer HTS; Carboxyfluorescein RNA aptamer on beads, flow cytometry quenching; active compounds read low; fluorescence response (% of DMSO), % at 10 µM; 2,000 tested, under 10 active;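 active = compounds that quench the bead-bound fluorescent RNA probe, cutting fluorescence to under half of the solvent control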;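 note: counterscreen run without GRK2 so only probe quenching by compound is measured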
GRK2 confirm 2 = GRK2 aptamer-displacing inhibitors, hit retest, confirmation, biochemical, cherry pick 2, bead flow cytometry; shares compounds with GRK2 aptamer HTS; bead-bound GRK2, FAM-aptamer displacement; inhibition of aptamer binding, % at 10 µM; 360 tested, under 10 active; AID 504782, 2011;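 active = inhibition of aptamer binding above 40%, about triple the noise seen with nonglowing compounds, on plates passing quality control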;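 note: negative values mostly come from compounds that fluoresce themselves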
FAM quench SP = quenches fluorescent RNA aptamer, GRK2 hit artifact | carboxyfluorescein RNA aptamer beads, flow cytometry quenching; active compounds read low | 360 tested, under 10 active | AID 588494 | fluorescence response vs DMSO, % at 10 µM | shares compounds with GRK2 aptamer HTS;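 active = response vs DMSO under 50%, meaning signal dropped by over half, treated as fluorescence quencher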;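 note: labelled aptamer on streptavidin beads without GRK2 as a quench counter-screen; 100% = bead fluorescence of DMSO wells and lower means quenching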
An asterisk follows results filed as active; nt = no result given. Rows were chosen to be rich in hits. Some 2.2% of all compounds tested hit in one or more screens of this group.

SMILES	STEP block	DNMT1 block	Scp-1 inhibitor	GRK2 aptamer HTS	LMPTP inh	SUMO1 PPI mod	GRK2 inh confirm	Aptamer quench SP	others
O=C(NC(c1ccccc1)c1ccsc1)C1CCN(CCOc2ccc(Cl)cc2Cl)CC1 (stereo unspecified)	2.0	-11.4	nt	nt	3.3	-3.7	nt	nt
COc1ccc(NC(=O)c2ccccc2[N+](=O)[O-])cc1	0.3	4.7	-10.7	51.0*	-2.0	-15.6	nt	nt	GRK2 confirm 2=10.1;FAM quench SP=98.0
COc1cccc(-c2c(NC(C)=O)n(C)c3ccccc3c2=O)c1	-2.8	0.1	-0.9	46.0*	0.7	1.6	-1.8	100.6
Cc1ccc(CC2(O)CC(C)N(C)CC2C)c(C)c1 (stereo unspecified)	-4.3	4.8	-1.8	56.0*	3.2	1.1	-1.0	103.9
C=CCN1C(=O)c2ccc(C(=O)N(CCC)CC(=O)Nc3ccccc3C)cc2C1=O	-0.7	-0.5	2.2	99.0*	-0.3	-18.1	2.9	95.9
[O-][n+]1c(/C=C/c2ccccc2)ccc2ccccc21	1.1	11.2	-3.7	0.0	-0.5	0.7	nt	nt
O=C(NCc1cccs1)C1(S(=O)(=O)c2ccccc2)CC=CC1	1.0	5.1	-17.6	0.0	-2.0	-1.1	nt	nt	GRK2 confirm 2=6.0;FAM quench SP=97.0
Cc1ccc(-c2cc(C(=O)N/N=C/c3ccco3)[nH]n2)cc1	-1.0	0.8	1.0	87.0*	1.3	-6.5	-0.7	100.3
N#Cc1ccccc1S(=O)(=O)N1CCN(CC(O)COc2ccccc2F)CC1 (stereo unspecified)	-0.8	-0.1	-9.1	54.0*	-2.1	3.0	-0.6	100.6
COc1ccc(C(=O)NC(Cn2ccnc2)C(C)(C)C)cc1OC1CCN(C(C)C)CC1 (stereo unspecified)	-1.7	2.0	-2.4	80.0*	-0.1	2.3	nt	nt	GRK2 confirm 2=-2.8;FAM quench SP=102.0
CCc1nc2ccc(C(=O)NCCCn3ccnc3)cn2c1N(C)Cc1nccs1	-1.1	9.0	nt	nt	1.4	-2.0	nt	nt
Cc1nn(Cc2ccccc2Cl)c(C)c1NC(=O)c1noc2c1CCCCC2	-2.6	-1.8	-8.4	6.0	-0.5	-0.2	nt	nt
O=C(/C=C/c1ccco1)N1CCN(S(=O)(=O)c2ccc(F)c(F)c2F)CC1	1.3	1.7	8.3	0.0	-1.2	1.8	nt	nt
O=C(CN1C(=O)NC(Cc2ccccc2)C1=O)Nc1ccccc1F (stereo unspecified)	1.8	1.6	-2.8	44.0*	-0.7	-2.1	nt	nt	GRK2 confirm 2=26.0;FAM quench SP=100.0
Cc1cc2nc(C)c(Cl)c(=O)n2[nH]1	-2.6	5.1	-9.0	0.0	-0.2	2.6	nt	nt
COc1ccc(NC(=O)CSc2nnc(C)c3ccccc23)cc1	-0.9	-1.3	0.0	0.0	-0.9	-1.1	nt	nt
Cc1ccc(S(=O)(=O)N2CCC(=O)N([C@H](COC(=O)Nc3ccccc3)Cc3ccccc3)CC2)cc1	nt	nt	nt	nt	2.8	0.1	nt	nt
Cn1c(=O)[nH]c(=O)c2c1nc(SCC(=O)O)n2CCOc1ccccc1	5.5	1.9	-12.3	0.0	2.2	-4.1	1.2	96.2
CCC(=O)Nc1ccccc1C(=O)C(=O)Nc1ccccc1	-2.3	3.3	-1.8	40.0	-3.2	-3.9	-2.2	97.0
CCN(CCNC(=O)C1CCN(c2nnc(-n3cccc3)s2)CC1)c1ccccc1	2.8	1.9	-9.8	2.0	1.3	2.9	1.0	97.5
O=C(CSc1nnc(NC(=O)Cc2ccccc2)s1)NCc1ccco1	0.8	1.4	-4.0	60.0*	0.0	6.0	-0.6	92.4
CC(C)CNC(=O)C1(C)CCN1C(=O)c1ccc(C(C)(C)C)cc1 (stereo unspecified)	-1.7	5.0	nt	nt	-0.2	-2.0	nt	nt
Cc1csc(NC(=O)CSc2nc3[nH]c(=O)cc(O)c3s2)n1	-2.0	-0.5	2.3	nt	1.5	-27.1	nt	nt
CC(Sc1nc(-c2ccccc2)c(-c2ccccc2)[nH]1)C(=O)NCC1CCCO1 (stereo unspecified)	0.1	3.2	nt	nt	-0.1	-2.4	nt	nt
COc1ccc2cc(C3CC=C(CO)CN3S(=O)(=O)c3ccccc3[N+](=O)[O-])n(C(=O)OC(C)(C)C)c2c1 (stereo unspecified)	nt	nt	nt	nt	4.4	4.5	nt	nt
SMILES	STEP block	DNMT1 block	Scp-1 inhibitor	GRK2 aptamer HTS	LMPTP inh	SUMO1 PPI mod	GRK2 inh confirm	Aptamer quench SP	others
Cc1c(NC(=O)c2n[nH]c(=O)c3ccccc23)c(=O)n(-c2ccccc2)n1C	1.8	4.7	-7.0	81.0*	-2.8	1.4	-1.0	108.7
O=C(NCc1ccc(Cl)c(Cl)c1)c1cc(C2CCCCN2C(=O)c2ccccc2)on1 (stereo unspecified)	1.2	0.7	nt	nt	4.0	0.9	nt	nt
Cc1c(NS(=O)(=O)c2cccc(C(=O)NCc3ccccc3Cl)c2)c(=O)n(-c2ccccc2)n1C	0.6	1.1	-2.3	nt	-0.5	4.6	0.6	99.6
Cn1c(CCC(N)=O)nnc1SCC(=O)Nc1ccccc1C(=O)NC1CC1	-2.4	2.6	-3.4	75.0*	-2.6	-3.0	-16.7	98.3
O=C(CCS(=O)(=O)c1ccc2c(c1)NC(=O)CS2)NCCc1ccccc1	-1.9	-0.6	-2.0	0.0	0.2	3.5	nt	nt	GRK2 confirm 2=6.9;FAM quench SP=99.0
CC(=O)c1cccc(NC(=O)c2cc(-c3cccs3)on2)c1	-1.7	2.4	-3.0	3.0	0.2	-15.0	-4.8	104.1
O=C(NCc1ccccc1)c1cccc(NC(=O)C2CCC2)c1	-2.9	3.4	-4.2	nt	-1.2	1.7	-5.2	136.8
